Test results reported in ChEMBL document CHEMBL1240439, “Synthesis and docking studies of novel benzopyran-2-ones with anticancer activity” (2010).

Key:
Assay type in all cases: functional
[1] = system: RPMI-8226; assay: Cytotoxicity against human RPMI8226 cells assessed as cell growth at 10 uM after 48 hrs by sulforhodamine B assay; conditions: RPMI-8226, 48 h, read-out: Activity
[2] = system: K562; assay: Cytotoxicity against human K562 cells assessed as cell growth at 10 uM after 48 hrs by sulforhodamine B assay; conditions: K562, 48 h, read-out: Activity
[3] = system: HL-60(TB); assay: Cytotoxicity against human HL-60(TB) cells assessed as cell growth at 10 uM after 48 hrs by sulforhodamine B assay; conditions: HL-60, 48 h, read-out: Activity
[4] = system: T47D; assay: Cytotoxicity against human T47D cells assessed as cell growth at 10 uM after 48 hrs by sulforhodamine B assay; conditions: read-out: Activity
[5] = system: A549; assay: Cytotoxicity against human A549 cells assessed as cell growth at 10 uM after 48 hrs by sulforhodamine B assay; conditions: A549, 48 h, read-out: Activity
[6] = system: HOP-92; assay: Cytotoxicity against human HOP92 cells assessed as cell growth at 10 uM after 48 hrs by sulforhodamine B assay; conditions: HOP-92, 48 h, read-out: Activity
[7] = system: NCI-H322M; assay: Cytotoxicity against human NCI-H322M cells assessed as cell growth at 10 uM after 48 hrs by sulforhodamine B assay; conditions: read-out: Activity
[8] = system: NCI-H460; assay: Cytotoxicity against human NCI-H460 cells assessed as cell growth at 10 uM after 48 hrs by sulforhodamine B assay; conditions: NCI-H460, 48 h, read-out: Activity
[9] = system: COLO 205; assay: Cytotoxicity against human COLO205 cells assessed as cell growth at 10 uM after 48 hrs by sulforhodamine B assay; conditions: COLO 205, 48 h, read-out: Activity
[10] = system: HCC 2998; assay: Cytotoxicity against human HCC2998 cells assessed as cell growth at 10 uM after 48 hrs by sulforhodamine B assay; conditions: HCC 2998, 48 h, read-out: Activity
[11] = system: HCT-116; assay: Cytotoxicity against human HCT116 cells assessed as cell growth at 10 uM after 48 hrs by sulforhodamine B assay; conditions: HCT-116, 48 h, read-out: Activity
[12] = system: SW-620; assay: Cytotoxicity against human SW620 cells assessed as cell growth at 10 uM after 48 hrs by sulforhodamine B assay; conditions: SW-620, 48 h, read-out: Activity
[13] = system: MCF7; assay: Cytotoxicity against human MCF7 cells assessed as cell growth at 10 uM after 48 hrs by sulforhodamine B assay; conditions: MCF7, 48 h, read-out: Activity
[14] = system: MDA-MB-468; assay: Cytotoxicity against human MDA-MB-468 cells assessed as cell growth at 10 uM after 48 hrs by sulforhodamine B assay; conditions: MDA-MB-468, 48 h, read-out: Activity
[15] = system: IGROV-1; assay: Cytotoxicity against human IGROV1 cells assessed as cell growth at 10 uM after 48 hrs by sulforhodamine B assay; conditions: IGROV-1, 48 h, read-out: Activity
[16] = system: OVCAR-5; assay: Cytotoxicity against human OVCAR5 cells assessed as cell growth at 10 uM after 48 hrs by sulforhodamine B assay; conditions: OVCAR-5, 48 h, read-out: Activity
[17] = system: 786-0; assay: Cytotoxicity against human 786-0 cells assessed as cell growth at 10 uM after 48 hrs by sulforhodamine B assay; conditions: 786-0, 48 h, read-out: Activity
[18] = system: A498; assay: Cytotoxicity against human A498 cells assessed as cell growth at 10 uM after 48 hrs by sulforhodamine B assay; conditions: A498, 48 h
[19] = system: RXF 393; assay: Cytotoxicity against human RXF393 cells assessed as cell growth at 10 uM after 48 hrs by sulforhodamine B assay; conditions: RXF 393, 48 h, read-out: Activity
[20] = system: LOX IMVI; assay: Cytotoxicity against human LOXIMVI cells assessed as cell growth at 10 uM after 48 hrs by sulforhodamine B assay; conditions: read-out: Activity
[21] = system: Malme-3M; assay: Cytotoxicity against human MALME-3M cells assessed as cell growth at 10 uM after 48 hrs by sulforhodamine B assay; conditions: read-out: Activity
[22] = system: SK-MEL-28; assay: Cytotoxicity against human SK-MEL-28 cells assessed as cell growth at 10 uM after 48 hrs by sulforhodamine B assay; conditions: SK-MEL-28, 48 h, read-out: Activity
[23] = system: SF-539; assay: Cytotoxicity against human SF539 cells assessed as cell growth at 10 uM after 48 hrs by sulforhodamine B assay; conditions: SF-539, 48 h, read-out: Activity
[24] = system: SNB-19; assay: Cytotoxicity against human SNB19 cells assessed as cell growth at 10 uM after 48 hrs by sulforhodamine B assay; conditions: SNB-19, 48 h, read-out: Activity
[25] = Cytotoxicity against human leukemia cells after 48 hrs by sulforhodamine B assay; conditions: Leukemia cell
In short: (§1)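 Cells plated at 5000–40,000/well according to doubling time, then held 24 h at 37 °C, 5% CO2, with time-zero plates TCA-fixed. DMSO stocks (400× top concentration) were diluted in medium containing 50 μg/ml gentamycin, giving five 10-fold or ½-log concentrations. After 48 h, adherent cells were fixed in 10% TCA and suspension cells in 16% TCA (final), stained with 0.4% SRB, read at 515 nm. GI50, TGI and LC50 were calculated per cell line.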

[26] = Cytotoxicity against human melanoma cells after 48 hrs by sulforhodamine B assay; conditions: Melanoma cell; in short: as §1
[27] = Cytotoxicity against human renal cancer cells after 48 hrs by sulforhodamine B assay; conditions: Cancer cell lines; in short: as §1
[28] = Cytotoxicity against human prostate cancer cells after 48 hrs by sulforhodamine B assay; conditions: Cancer cell lines; in short: as §1
[29] = Cytotoxicity against human breast cancer cells after 48 hrs by sulforhodamine B assay; conditions: Cancer cell lines; in short: as §1
[30] = system: CCRF-CEM; assay: Cytotoxicity against human CCRF-CEM cells after 48 hrs by sulforhodamine B assay
In short: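 Cells were plated at 5000–40,000/well according to doubling time and preincubated 24 h at 37 °C, 5% CO2. Time-zero plates were TCA-fixed. DMSO stocks were diluted in medium with gentamycin to five concentrations (10-fold or ½ log series) plus control, then incubated 48 h. Adherent cells were fixed with cold TCA (suspension cells with 16% final), stained with SRB, and read at 515 nm. GI50, TGI and LC50 were calculated per line.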

[31] = system: HL-60(TB); assay: Cytotoxicity against human HL-60(TB) cells after 48 hrs by sulforhodamine B assay; conditions: HL-60, 48 h
In short: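 Cells plated at 5000–40,000/well by doubling time and held 24 h at 37 °C, 5% CO2, with TCA-fixed zero-time plates. Drug given as DMSO stock diluted in medium with 50 μg/ml gentamycin, five concentrations (10-fold or ½ log steps), for 48 h. Settled suspension cells fixed with TCA (final 16%), stained with 0.4% SRB, read at 515 nm. GI50, TGI and LC50 calculated.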

[32] = read-out: LC50 (the source's name)

What does the source list for `Cc1cc(=O)n(C(=O)COc2ccc3c(-c4ccccc4)cc(=O)oc3c2C)[nH]1`?
growth at 10 µM [1]: -18.2%; growth at 10 µM [2]: -24.1%; growth at 10 µM [3]: -66.6%; growth at 10 µM [4]: -1.54%; growth at 10 µM [5]: 0.69%; growth at 10 µM [6]: -64.4%; growth at 10 µM [7]: -24.7%; growth at 10 µM [8]: 10.9%; growth at 10 µM [9]: 6.21%; growth at 10 µM [10]: 17.4%; growth at 10 µM [11]: -65.9%; growth at 10 µM [12]: -65.9%; growth at 10 µM [13]: -14.4%; growth at 10 µM [14]: -8.13%; growth at 10 µM [15]: -17.5%; growth at 10 µM [16]: 10.2%; growth at 10 µM [17]: -58.8%; TGI [18]: 3.76 µM; growth at 10 µM ([18]; read-out: Activity): -3.79%; growth at 10 µM [19]: -37%; growth at 10 µM [20]: -61.8%; growth at 10 µM [21]: -8.61%; growth at 10 µM [22]: -47.2%; growth at 10 µM [23]: -78.2%; growth at 10 µM [24]: 33.6%; GI50 [25]: 3.44 µM; TGI [25]: 50.8 µM; CC50 [25, 32]: 94 µM; GI50 [26]: 4.65 µM; TGI [26]: 43.2 µM; CC50 [26, 32]: 72.4 µM; GI50 [27]: 10.7 µM; TGI [27]: 21.4 µM; CC50 [27, 32]: 55.2 µM; GI50 [28]: 2.38 µM; TGI [28]: 5.75 µM; CC50 [28, 32]: 29.4 µM; GI50 [29]: 4.23 µM; TGI [29]: 33.7 µM; CC50 [29, 32]: 87.5 µM; GI50 [30]: < 0.04 µM; TGI [30]: 0.57 µM; TGI [31]: 2.62 µM
